Screening results: PubChem BioAssay, The Scripps Research Institute Molecular Screening Center
TCR CD3 inh – human TCR-CD3 binding inhibition; TAMRA-labeled TCR probe fluorescence, biochemical; inhibition, % at 9.4 µM; 360,000 tested, 0.37% active; AID 651800; in the data active = inhibition above about 19%;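 also: recombinant mutant TCR 2C K166C tagged with TAMRA read by polarization; 0% = receptor in buffer alone and 100% = receptor with positive control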
mABHD4 FP – inhibits mouse alpha/beta hydrolase domain 4; purified mABHD4, FP-Rh probe fluorescence polarization; inhibition, % at 8.92 µM; 370,000 tested, 0.54% active;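 active = inhibition exceeding the mean over every tested compound plus 3 SD, cut at about 30% in these data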;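 also: 0% = plate median of compound wells and 100% = S159A mutant with DMSO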
Target sequence (Q8VD66 whole entry, looked up, the tested form may be a part): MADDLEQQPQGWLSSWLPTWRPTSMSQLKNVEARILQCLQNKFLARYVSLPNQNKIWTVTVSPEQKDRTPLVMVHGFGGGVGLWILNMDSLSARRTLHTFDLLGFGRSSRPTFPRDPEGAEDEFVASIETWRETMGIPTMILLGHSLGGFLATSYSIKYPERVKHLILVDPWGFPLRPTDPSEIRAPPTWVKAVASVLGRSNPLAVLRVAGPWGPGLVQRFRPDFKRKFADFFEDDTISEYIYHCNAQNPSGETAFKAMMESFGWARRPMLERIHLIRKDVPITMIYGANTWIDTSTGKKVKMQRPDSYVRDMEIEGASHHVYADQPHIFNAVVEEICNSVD
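Assay system: mABHD4 protein; medium: HEPES pH 7.0, NaCl, Pluronic buffer; dosing: 8.92 µM, single dose; schedule: 45 min + 60 min at 25 °C; signal: FP readout, ex 525 nm / em 598 nm; read-out: normalized percent inhibition of probe labeling; repeats: single replicate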
DDE Tn7 FP inh – disrupts Tn7 cyclic peptide binding to fibrin D-Dimer-E complex; 370,000 tested, 0.13% active; inhibition, % at 8.3 µM; FP displacement of FITC-Tn7 peptide from fibrin DD(E); 0% = median of compound wells per plate; AID 720508;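 active = inhibition above the mean of compounds falling within the control limits plus 3 SD of them, cut at about 14% in these data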;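 also: 0% = plate median of compound wells and 100% = 10 µM Aha-Tn7 peptide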
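System: human fibrin DD(E); quantity: Fibrin-DD(E) at 2 µM final; also added: fluorescent Tn7 probe at 0.1 µM; compound dosing: single nominal test concentration of 8.3 µM per compound; schedule: 10 min preincubation, 3 h with tracer, room temperature; detection: fluorescence polarization of the labelled Tn7 tracer; repeats: one replicate per compound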
SIAE primary – human SIAE inhibition, primary screen | Q9HAT2 | SIAE FP-Rh probe binding, fluorescence polarization | inhibition, % at 9.66 µM | 370,000 tested, 0.69% active | AID 1053197;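 active = inhibition above a cutoff: mean of compounds within the control limits plus 3 SD of those, cut at about 17% in these data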;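 also: 0% = plate median of compound wells and 100% = probe without SIAE protein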
HTRA1 inh – blocks human HTRA1 serine peptidase; recombinant HTRA1, FP-rhodamine activity-based probe, fluorescence polarization; inhibition, % at 5.96 µM; 340,000 tested, 0.5% active; AID 504803; in the data active = inhibition above about 36%;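 also: 0% = enzyme with DMSO and 100% = wells lacking enzyme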
DDE Tn6 FP inh – DD(E)-Tn6 binding inhibition, primary FP screen; inhibition, % at 8.3 µM; P02675; 370,000 tested, 0.21% active; Fibrin DD(E) TRITC-Tn6 fluorescence polarization displacement;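 active = inhibition above a per-campaign cutoff: mean of compounds within control limits plus 3 SD, cut at about 15% in these data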;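 also: 0% = median of all compound wells on the plate and 100% = blocking peptide control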
HTRA1 inh conf – HTRA1 (human) inhibition, confirmation; 1,600 tested, 66% active; shares compounds with HTRA1 inh; inhibition, % at 5.96 µM; recombinant HTRA1, FP-rhodamine activity-based probe, fluorescence polarization;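 active = mean inhibition over three repeats above a set limit taken from the earlier primary screen, cut at about 37% in these data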;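 also: 0% = HTRA1 with DMSO and 100% = wells lacking HTRA1; inhibitors block probe binding so polarization drops and inhibition rises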
The depositor's hits bear a star; nt = no result shown. This is a sample that favours compounds with a hit; in the whole collection about 1.8% have one here.

SMILES	TCR CD3 inh	mABHD4 FP	DDE Tn7 FP inh	SIAE primary	HTRA1 inh	DDE Tn6 FP inh	HTRA1 inh conf
CCC(=O)NC(c1ccc(C)cc1)c1cc(Cl)c2cccnc2c1O (stereo not drawn)	nt	nt	nt	nt	62*	nt	76*
C=CS(=O)(=O)N[C@@H](CSSC[C@H](NS(=O)(=O)C=C)C(=O)OC)C(=O)OC	0	2	9	3	nt	3	nt
COc1ccccc1Nc1ccc(N)cc1	2	24	1	10	68*	-5	56*
CN(Cc1cccs1)C(=O)c1ccc(S(=O)(=O)N2CCCCC2)cc1	-6	-2	-2	2	9	5	nt
COC(=O)[C@]12C[C@H](CC(=O)NCc3cccs3)C(=O)N(CCC3=CCCCC3)C1=C[C@H](C1CCCC1)O[C@@H]2C	nt	-4	-10	-4	nt	-2	nt
Cc1cccc2sc(NNC(=O)c3cc(-c4cccs4)nc4ccccc34)nc12	-11	-1	-12	-4	44*	-18	42*
CC(=O)c1sc(N/N=C/c2cccc(O)c2)nc1C	0	8	3	1	0	5	nt
Cc1cccc(NC(=O)Oc2ccc(Cl)c3cccnc23)c1	-2	-1	0	11	54*	-8	41*
O=C1CCNc2cc3ccccc3cc21	nt	nt	nt	nt	41*	nt	14
C=CCN1C=C2C(=O)C(C)(OC(=O)CCC(=O)OC)C(=O)C(Br)=C2C=C1c1ccc(OC)cc1 (stereo not drawn)	nt	nt	nt	nt	63*	nt	43*
Cc1ccc2c(Cl)cc(Cl)c(O)c2n1	-4	5	5	11	40*	0	47*
CC1(C)OC(=O)C2=C(CC(CCc3ccccc3)OC2c2cccc(C(F)(F)F)c2)O1 (stereo not drawn)	3	-3	2	2	nt	-3	nt
NC(=O)c1cc2c3ccccc3ccn2c1-c1ccccc1	-5	-6	11	6	42*	-3	29
Cc1ccc(NC2=C/C(=N/S(=O)(=O)c3cccs3)c3ccccc3C2=O)cc1C	10	7	-1	7	3	0	nt
COC(=O)CCC(=O)OC1(C)C(=O)C2=CN(C3CCCC3)C(c3ccc(OC)cc3)=CC2=C(Br)C1=O (stereo not drawn)	-4	9	2	6	61*	2	52*
C=CS(=O)(=O)N(Cc1nnn(Cc2ccccc2)c1Br)[C@@H](CC(C)C)C(=O)OC	nt	-1	3	0	nt	-1	nt
CCc1nc2ccc(C(=O)Nc3cc(-c4ccccc4)ccc3OC)cn2c1N(C)CCCc1ccccc1	0	16	-6	1	nt	0	nt
COc1cc(C(=O)Oc2c(CN3CCOCC3)cc(Cl)c3cccnc23)cc(OC)c1OC	nt	nt	nt	nt	50*	nt	71*
Cc1cc(C)c2nc(NNC(=O)c3ccc(S(=O)(=O)N4CCc5ccccc5C4)cc3)sc2c1	3	6	5	6	52*	-6	48*
Cc1ccc2nc(-c3cc(N)cc(N)c3)oc2c1	0	16	-1	0	37*	4	22
C=CCN1[C@H](CC(C)C)COc2cc(F)ccc2S1(=O)=O	nt	-4	6	0	nt	1	nt
C[C@H]1CN(S(=O)(=O)C(C)(C)C)[C@@H](CCO)/C1=C\c1ccccc1	-10	-3	0	1	nt	-4	nt
O=C(Oc1c(Cl)cc(Cl)c2cccnc12)c1ccco1	3	16	-3	7	59*	-1	54*
Cc1ccc(NC(=S)NNc2ncc(C(F)(F)F)cc2Cl)cc1	-2	8	-4	1	38*	-12	36
COc1ccc(-n2c(SCc3nc4ccccc4[nH]3)nc3ccccc3c2=O)cc1	nt	1	1	-22	nt	5	nt
CCn1c(CSc2nccn2C)nc2cc(C(=O)O)ccc21	nt	nt	nt	nt	38*	nt	48*
COc1ccc(-n2c(C)cc(-c3csc(N)n3)c2C)cc1	-5	21	-5	14	39*	4	32
COc1ccc(N2CCN(CCNS(=O)(=O)c3c(C(C)C)cc(C(C)C)cc3C(C)C)CC2)cc1	nt	6	13	4	nt	9	nt
